Measured values as given in ChEMBL document CHEMBL2424556, “Hybrid benzofuran-bisindole derivatives: new prototypes with promising anti-hyperlipidemic activities” (2013).
Activity calls are given as the source filed them. The calls are words filed in the database; no cut-off is given here.

Columns and labels:
[1] = Antioxidant activity assessed as inhibition of microsomal lipid peroxidation at 200 ug/mL by spectrophotometric analysis relative to control; type: functional
[2] = Antioxidant activity assessed as inhibition of hydroxyl radical generation at 200 ug/mL after 90 mins by spectrophotometric analysis relative to control; type: functional
Method in brief: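 Hydroxyl radicals were generated non-enzymically from deoxyribose (2.8 mM), FeSO4 (2 mM), sodium ascorbate (2.0 mM) and H2O2 (2.8 mM) in KH2PO4 buffer pH 7.4, 2.5 mL final, with or without agent at 200 µg/ml, for 90 min at 37 °C. MDA was read spectrophotometrically by the thiobarbituric acid method against reference samples and reagent blanks.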

Rattus norvegicus [3] = experiment: Antihyperlipidemic activity in Charles-Foster rat assessed as post heparin lipolytic activity at 100 mg/kg, po after 18 hrs by spectrophotometric analysis relative to control; type: functional
Method in brief: (§1)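 Male adult Charles Foster rats (200-225 g), 6 per group. Triton WR-1339 400 mg/kg i.p.; test agent 100 mg/kg p.o. as gum acacia (0.2% w/v) suspension in water, given simultaneously, diet withdrawn; vehicle to control and triton groups. At 18 h under thiopentone (50 mg/kg), retro-orbital blood collected into EDTA and plasma separated. Post-heparin lipolytic activity read spectrophotometrically as nmol free fatty acid/h/ml plasma; mean ± SD; Student's t-test.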

Rattus norvegicus [4] = experiment: Antihyperlipidemic activity in Charles-Foster rat assessed as reversal of triton-induced increase in plasma phospholipid level at 100 mg/kg, po after 18 hrs relative to triton-treated control; type: functional
Method in brief: (§2)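 Male adult Charles Foster rats (200-225 g), 6 per group; triton WR-1339 400 mg/kg i.p. plus oral test agent in 0.2% gum acacia suspension, given together, diet withdrawn. After 18 h, retro-orbital EDTA blood was centrifuged 2500 g, 4 °C, 10 min; plasma was diluted 1:3 in saline and TC, PL and TG were assayed enzymatically (mg/dl). Mean ± SD; Student's t-test.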

Rattus norvegicus [5] = experiment: Antihyperlipidemic activity in Charles-Foster rat assessed as reversal of triton-induced increase in plasma total cholesterol level at 100 mg/kg, po after 18 hrs relative to triton-treated control; type: functional; method in brief: as §2
Rattus norvegicus [6] = experiment: Antihyperlipidemic activity in Charles-Foster rat assessed as reversal of triton-induced increase in plasma phospholipid level at 100 mg/kg, po after 18 hrs relative to control; type: functional; method in brief: as §2
Rattus norvegicus [7] = experiment: Antihyperlipidemic activity in Charles-Foster rat assessed as reversal of triton-induced increase in plasma triglyceride level at 100 mg/kg, po after 18 hrs relative to control; type: functional; method in brief: as §2
Rattus norvegicus [8] = experiment: Antihyperlipidemic activity in Charles-Foster rat assessed as reversal of triton-induced increase in plasma total cholesterol level at 100 mg/kg, po after 18 hrs relative to control; type: functional; method in brief: as §2
Rattus norvegicus [9] = experiment: Antihyperlipidemic activity in Charles-Foster rat assessed as reversal of triton-induced increase in plasma triglyceride level at 100 mg/kg, po after 18 hrs relative to triton-treated control; type: functional; method in brief: as §2
Rattus norvegicus [10] = experiment: Antihyperlipidemic activity in Charles-Foster rat assessed as post heparin lipolytic activity at 100 mg/kg, po after 18 hrs by spectrophotometric analysis relative to triton-treated control; type: functional; method in brief: as §1
Rattus norvegicus [11] = experiment: Antihyperlipidemic activity in triton-induced Charles-Foster rat assessed as increase in plasma lecithin cholesterol acyltransferase activity at 100 mg/kg, po after 18 hrs by colorimetric assay; type: functional, organism-based; set-up: dose 100 mg/kg

SMILES	inhibition [1]	inhibition [2]	Activity (Rattus norvegicus [3])	Activity (Rattus norvegicus [4])	Activity (Rattus norvegicus [5])	Activity (Rattus norvegicus [6])	Activity (Rattus norvegicus [7])	Activity (Rattus norvegicus [8])	Activity (Rattus norvegicus [9])	Activity (Rattus norvegicus [10])	Activity (Rattus norvegicus [11])
Cc1c(C)c2c(c(C)c1O)CC[C@@](C)(CCC[C@H](C)CCC[C@H](C)CCCC(C)C)O2	52%	49%	–	–	–	–	–	–	–	–	–
CC(C)(C)c1cc(C(c2c[nH]c3ccccc23)c2c[nH]c3ccccc23)cc2cc(C(=O)c3ccc(Cl)cc3)oc12	–	–	14.37 nmol/h/mL	-9%	-10%	187.91 mg/dL	194.49 mg/dL	165.78 mg/dL	-10%	9%	–
COc1ccc(C(=O)c2cc3cc(C(c4c[nH]c5ccc([N+](=O)[O-])cc45)c4c[nH]c5ccc([N+](=O)[O-])cc45)cc(C(C)C)c3o2)cc1	–	–	13.75 nmol/h/mL	-10%	-9%	186.19 mg/dL	193.81 mg/dL	167.63 mg/dL	-10%	4%	–
COc1ccc(C(=O)c2cc3cc(C(c4c[nH]c5ccccc45)c4c[nH]c5ccccc45)cc(C(C)C)c3o2)cc1	–	–	14.79 nmol/h/mL	-15%	-17%	175.84 mg/dL	181.53 mg/dL	152.89 mg/dL	-16%	12%	–
Cc1ccc(C(=O)c2cc3cc(C(c4c[nH]c5ccccc45)c4c[nH]c5ccccc45)cc(C)c3o2)cc1	–	–	14.26 nmol/h/mL	-8%	-8%	190.32 mg/dL	196.66 mg/dL	169.47 mg/dL	-9%	8%	–
COc1ccc(C(=O)c2cc3cc(C(c4c[nH]c5ccccc45)c4c[nH]c5ccccc45)cc(C(C)(C)C)c3o2)cc1	–	–	13.73 nmol/h/mL	-8%	-7%	190.32 mg/dL	198.82 mg/dL	171.31 mg/dL	-8%	4%	–
CCc1cc(C(c2c[nH]c3ccccc23)c2c[nH]c3ccccc23)cc2cc(C(=O)c3ccc(OC)cc3)oc12	–	–	14.26 nmol/h/mL	-8%	-8%	190.32 mg/dL	196.66 mg/dL	169.47 mg/dL	-9%	8%	–
CC(C)c1cc(C(c2c[nH]c3ccccc23)c2c[nH]c3ccccc23)cc2cc(C(=O)c3ccc(C#N)cc3)oc12	–	–	13.75 nmol/h/mL	-10%	-9%	186.19 mg/dL	193.81 mg/dL	167.63 mg/dL	-10%	4%	–
COc1ccc(C(=O)c2cc3cc(C(c4c[nH]c5ccccc45)c4c[nH]c5ccccc45)cc(C)c3o2)cc1	–	–	13.71 nmol/h/mL	-11%	-12%	184.12 mg/dL	194.49 mg/dL	162.1 mg/dL	-10%	4%	–
OC[C@@H](O)[C@@H](O)[C@H](O)[C@H](O)CO	52%	49%	–	–	–	–	–	–	–	–	–
CCc1cc(C(c2c[nH]c3ccccc23)c2c[nH]c3ccccc23)cc2cc(C(=O)c3ccc(Cl)cc3)oc12	–	–	15.05 nmol/h/mL	-21%	-20%	163.43 mg/dL	170.72 mg/dL	147.36 mg/dL	-21%	14%	–
Cc1cc(C(c2c[nH]c3ccccc23)c2c[nH]c3ccccc23)cc2cc(C(=O)c3ccc(C#N)cc3)oc12	–	–	13.87 nmol/h/mL	-8%	-7%	190.11 mg/dL	200.98 mg/dL	171.25 mg/dL	-7%	5%	–
COc1ccc(C(=O)c2cc3cc(C(c4c[nH]c5ccc(OC)cc45)c4c[nH]c5ccc(OC)cc45)cc(Cl)c3o2)cc1	–	–	15.19 nmol/h/mL	-20%	-21%	165.5 mg/dL	168.56 mg/dL	145.52 mg/dL	-22%	15%	–
CC(C)c1cc(C(c2c[nH]c3ccccc23)c2c[nH]c3ccccc23)cc2cc(C(=O)c3ccc(Cl)cc3)oc12	–	–	13.77 nmol/h/mL	-10%	-12%	186.19 mg/dL	194.4 mg/dL	162.1 mg/dL	-10%	4%	–
Cc1cc(C(c2c[nH]c3ccccc23)c2c[nH]c3ccccc23)cc2cc(C(=O)c3ccc(Cl)cc3)oc12	–	–	14.39 nmol/h/mL	-10%	-11%	186.19 mg/dL	192.33 mg/dL	163.94 mg/dL	-11%	9%	–
CCCc1cc(C(c2c[nH]c3ccc(O)cc23)c2c[nH]c3ccc(O)cc23)cc2cc(C(=O)c3ccc(OC)cc3)oc12	–	–	15.19 nmol/h/mL	-22%	-22%	161.36 mg/dL	172.88 mg/dL	143.68 mg/dL	-20%	15%	–
CCc1cc(C(c2c[nH]c3ccc([N+](=O)[O-])cc23)c2c[nH]c3ccc([N+](=O)[O-])cc23)cc2cc(C(=O)c3ccc(OC)cc3)oc12	–	–	13.47 nmol/h/mL	-6%	-4%	194.46 mg/dL	207.46 mg/dL	176.84 mg/dL	-4%	2%	–
Cc1ccc(C)c(OCCCC(C)(C)C(=O)O)c1 [GEMFIBROZIL]	–	–	15.85 nmol/h/mL	-35%	-34%	134.47 mg/dL	142.63 mg/dL	121.57 mg/dL	-34%	20%	Active
